Source: ChEMBL document CHEMBL3112403, “Design, synthesis and evaluation of second generation MurF inhibitors based on a cyanothiophene scaffold” (Eur J Med Chem, 2014)

Key:
[1] = test system: Escherichia coli; assay: Antibacterial activity against Escherichia coli SM1411 harboring acrAB deletion mutant assessed as growth inhibition by broth microdilution method; type: functional
Outline: (§1)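 MIC by broth microdilution in Mueller-Hinton broth following CLSI guidelines. ES100 is the tolC derivative of AB734, and SM1411 is the acrAB derivative of 1411; both are efflux-deficient E. coli strains. Growth inhibition was read as the minimum inhibitory concentration.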

[2] = test system: Escherichia coli; assay: Antibacterial activity against Escherichia coli 1411 assessed as growth inhibition by broth microdilution method in presence of polymyxin B nonapeptide; type: functional
Outline: (§2)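 Broth microdilution MIC in Mueller-Hinton broth per CLSI, run with 4 µg/mL polymyxin B nonapeptide to permeabilize the outer membrane.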

[3] = test system: Escherichia coli; assay: Antibacterial activity against Escherichia coli AB734 assessed as growth inhibition by broth microdilution method; type: functional
Outline: (§3)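 MICs by broth microdilution in Mueller-Hinton broth following CLSI guidelines.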

[4] = test system: Escherichia coli; assay: Antibacterial activity against Escherichia coli 1411 assessed as growth inhibition by broth microdilution method; type: functional; outline: as §3
[5] = biological target: T1, UDP-N-acetylmuramoyl-tripeptide--D-alanyl-D-alanine ligase (Streptococcus pneumoniae, UniProt Q9ZHC3); assay: Inhibition of Streptococcus pneumoniae MurF ligase using D-Ala-D-Ala as substrate after 15 mins by malachite green assay
T1 sequence (Q9ZHC3 whole entry): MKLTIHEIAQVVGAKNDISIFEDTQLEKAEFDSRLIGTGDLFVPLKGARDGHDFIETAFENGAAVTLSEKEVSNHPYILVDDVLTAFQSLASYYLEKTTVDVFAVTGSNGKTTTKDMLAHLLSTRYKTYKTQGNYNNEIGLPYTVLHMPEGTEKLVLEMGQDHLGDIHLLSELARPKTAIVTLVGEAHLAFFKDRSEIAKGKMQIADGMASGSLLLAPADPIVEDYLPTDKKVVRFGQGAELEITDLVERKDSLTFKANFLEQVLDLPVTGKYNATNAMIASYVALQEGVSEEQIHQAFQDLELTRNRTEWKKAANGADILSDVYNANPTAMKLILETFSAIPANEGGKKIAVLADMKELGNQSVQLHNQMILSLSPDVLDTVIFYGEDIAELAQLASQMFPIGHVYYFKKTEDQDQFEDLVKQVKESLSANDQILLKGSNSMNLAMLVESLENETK
Outline: (§4)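 Purified S. pneumoniae MurF in 50 mM Hepes pH 8.0 with 50 mM MgCl2, 0.005% Triton X-114, 100 µM D-Ala-D-Ala, 50 µM UMtri-L-Lys and 250 µM ATP, with 5% DMSO final. After 15 min at 37 °C, Biomol reagent was added and absorbance read at 650 nm, in duplicate. RA was taken against a 5% DMSO control. IC50 was the 50% RA point from seven concentrations.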

[6] = test system: Staphylococcus aureus; assay: Antibacterial activity against Staphylococcus aureus SH1000 assessed as growth inhibition by broth microdilution method; type: functional; outline: as §3
[7] = Inhibition of Escherichia coli MurF ligase using D-Ala-D-Ala as substrate after 15 mins by malachite green assay
Outline: (§5)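 After 15 min at 37 °C, Biomol reagent was added and phosphate read at 650 nm, in duplicate. RA was taken relative to a 5% DMSO control. IC50 was taken as the concentration giving 50% RA, from seven concentrations.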

[8] = test system: Escherichia coli; assay: Antibacterial activity against Escherichia coli ES100 harboring tolC deletion mutant assessed as growth inhibition by broth microdilution method; type: functional; outline: as §1
[9] = test system: Escherichia coli; assay: Antibacterial activity against Escherichia coli AB734 assessed as growth inhibition by broth microdilution method in presence of polymyxin B nonapeptide; type: functional; outline: as §2
[10] = biological target: T2, UDP-N-acetylmuramoyl-tripeptide--D-alanyl-D-alanine ligase (Streptococcus pneumoniae) (UniProt Q9ZHC3); assay: Inhibition of Streptococcus pneumoniae MurF ligase using D-Ala-D-Ala as substrate assessed as residual activity at 250 uM after 15 mins by malachite green assay; outline: as §4
T2 sequence (whole entry): T1 sequence (Q9ZHC3 whole entry)

[11] = test system: Escherichia coli; assay: Inhibition of […] MurF ligase using D-Ala-D-Ala as substrate assessed as residual activity at 250 uM after 15 mins by malachite green assay; outline: as §5

Structure (SMILES) | MIC [1] | MIC [2] | MIC [3] | MIC [4] | IC50 [5] | MIC [6] | IC50 [7] | MIC [8] | MIC [9] | Activity [10] | Activity [11]
N#Cc1c(NC(=O)c2cc(OCCCN)ccc2Cl)sc2c1CCCC2 | 32 µg/mL | 32 µg/mL | 64 µg/mL | 64 µg/mL | 128 µM | 128 µg/mL | 272 µM | 32 µg/mL | 32 µg/mL | – | –
N#Cc1c(NC(=O)c2cc(OCCN)ccc2Cl)sc2c1CCN(Cc1ccccc1)C2 | 32 µg/mL | 32 µg/mL | 64 µg/mL | 64 µg/mL | 51 µM | 64 µg/mL | 84 µM | 16 µg/mL | 32 µg/mL | – | –
COC(=O)c1ccc(CN2CCc3c(sc(NC(=O)c4cc(OCCNC(=O)C(F)(F)F)ccc4Cl)c3C#N)C2)cc1 | > 256 µg/mL | > 256 µg/mL | > 256 µg/mL | > 256 µg/mL | – | > 256 µg/mL | 255 µM | > 256 µg/mL | > 256 µg/mL | 55% | –
Cl.N#Cc1c(NC(=O)c2cc(OCCN)ccc2Cl)sc2c1CCCC2 | 32 µg/mL | 32 µg/mL | 128 µg/mL | 128 µg/mL | 170 µM | 128 µg/mL | 208 µM | 32 µg/mL | 32 µg/mL | – | –
N#Cc1ccc(CN2CCc3c(sc(NC(=O)c4cc(OCCNC(=O)C(F)(F)F)ccc4Cl)c3C#N)C2)cc1 | > 256 µg/mL | > 256 µg/mL | > 256 µg/mL | > 256 µg/mL | – | > 256 µg/mL | – | > 256 µg/mL | > 256 µg/mL | 55% | 45%
COc1ccc(CN2CCc3c(sc(NC(=O)c4cc(OCCNC(=N)N)ccc4Cl)c3C#N)C2)cc1.Cl | 32 µg/mL | 32 µg/mL | 32 µg/mL | 32 µg/mL | 61 µM | 32 µg/mL | 78 µM | 8 µg/mL | 32 µg/mL | – | –
N#Cc1ccc(CN2CCc3c(sc(NC(=O)c4cc(OCCN)ccc4Cl)c3C#N)C2)cc1 | 64 µg/mL | 64 µg/mL | < 256 µg/mL | < 256 µg/mL | 107 µM | 128 µg/mL | 76 µM | 32 µg/mL | 64 µg/mL | – | –
Cl.N#Cc1c(NC(=O)c2cc(OCCNC(=N)N)ccc2Cl)sc2c1CCN(Cc1ccc(O)cc1)C2 | 16 µg/mL | 16 µg/mL | 64 µg/mL | 64 µg/mL | 20 µM | 4 µg/mL | 25 µM | 4 µg/mL | 16 µg/mL | – | –
Cl.N#Cc1c(NC(=O)c2cc(OCCCNC(=N)N)ccc2Cl)sc2c1CCCC2 | 16 µg/mL | 32 µg/mL | 32 µg/mL | 32 µg/mL | 78 µM | > 256 µg/mL | 102 µM | 8 µg/mL | 32 µg/mL | – | –
N#Cc1c(NC(=O)c2cc(OCCN)ccc2Cl)sc2c1CCN(Cc1ccc(-n3cnnn3)cc1)C2 | > 256 µg/mL | > 256 µg/mL | > 256 µg/mL | > 256 µg/mL | 454 µM | > 256 µg/mL | 83 µM | > 256 µg/mL | > 256 µg/mL | – | –
N#Cc1c(NC(=O)c2cc(OCCNC(=O)C(F)(F)F)ccc2Cl)sc2c1CCN(Cc1cccc(O)c1)C2 | > 256 µg/mL | > 256 µg/mL | > 256 µg/mL | > 256 µg/mL | – | > 256 µg/mL | – | > 256 µg/mL | > 256 µg/mL | 71% | 56%
Cl.N#Cc1c(NC(=O)c2cc(OCCNC(=N)N)ccc2Cl)sc2c1CCN(Cc1cccc(O)c1)C2 | 64 µg/mL | 64 µg/mL | 128 µg/mL | 128 µg/mL | 117 µM | 32 µg/mL | 143 µM | 32 µg/mL | 64 µg/mL | – | –
N#Cc1c(NC(=O)c2cc(OCC(N)=O)ccc2Cl)sc2c1CCCC2 | – | – | – | – | – | – | – | – | – | 87% | 74%
N#Cc1c(NC(=O)c2cc(OCCNC(=O)C(F)(F)F)ccc2Cl)sc2c1CCN(Cc1ccccc1)C2 | > 256 µg/mL | > 256 µg/mL | > 256 µg/mL | > 256 µg/mL | 172 µM | > 256 µg/mL | – | > 256 µg/mL | > 256 µg/mL | – | 46%
